Active and inactive are the calls of the source. The calls are words filed in the database; no cut-off is given here.
Assays:
[1] = test system: NCI-H1993; test: Induction of apoptosis in human NCI-H1993 cells at 1 uM after 24 hrs using propidium iodide by flow cytometry; assay type: functional, cell-based
Procedure, shortened: (§1)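 Apoptosis read by flow cytometry; means ± SD of at least 3 independent experiments; unpaired 2-tailed Student's t test against DMSO-treated cells, p < 0.05.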

[2] = test system: HCC827; test: Induction of apoptosis in human HCC827 cells at 1 uM after 24 hrs using propidium iodide by flow cytometry; assay type: functional, cell-based; procedure, shortened: as §1
[3] = molecular target: T1, Epidermal growth factor receptor (Homo sapiens, UniProt P00533); test: Inhibition of recombinant EGFR (unknown origin) using poly-GT peptide as substrate by Transcreener assay
[4] = test system: NCI-H1993; test: Cytotoxicity against human NCI-H1993 cells after 48 hrs by MTT assay; assay type: functional, cell-based; conditions: NCI-H1993, 48 h
[5] = test system: A549; test: Cytotoxicity against human A549 cells after 48 hrs by MTT assay; assay type: functional, cell-based; conditions: A549, 48 h
[6] = Cytotoxicity against mouse NIH/3T3 cells after 48 hrs by MTT assay; assay type: cell-based; conditions: NIH3T3, 48 h
[7] = molecular target: Insulin receptor (Homo sapiens, UniProt P06213); test: Inhibition of recombinant INSR (unknown origin) using fluorescent dye-labelled KKSRGDYMTMQIG peptide peptide as substrate after 1 hr by IMAP assay
[8] = molecular target: T2, Hepatocyte growth factor receptor (Homo sapiens, UniProt P08581); test: Inhibition of c-MET (unknown origin) phosphorylation by cell-based Western blot analysis
[9] = molecular target: T2, Hepatocyte growth factor receptor; test: Inhibition of recombinant c-MET (unknown origin) using poly-AEKY peptide as substrate after 60 mins by ADPGlo assay
[10] = test system: NCI-H1975; test: Cytotoxicity against human NCI-H1975 cells after 48 hrs by MTT assay; assay type: functional, cell-based; conditions: NCI-H1975, 48 h
[11] = molecular target: Epidermal growth factor receptor (Homo sapiens, UniProt P00533, L858R); test: Inhibition of recombinant EGFR L858R mutant (unknown origin) using poly-GT peptide as substrate after 1 hr by Transcreener assay; assay type: protein assay
[12] = molecular target: T1, Epidermal growth factor receptor; test: Inhibition of EGFR (unknown origin) phosphorylation by cell-based Western blot analysis
[13] = Cytotoxicity against human HCC827 cells after 48 hrs by MTT assay; assay type: functional, cell-based; conditions: HCC827, 48 h
[14] = test system: DU-145; test: Antiinvasive activity in human DU145 cells assessed as inhibition of HGF-induced cell motility preincubated for 1 hr before HGF treatment measured after 24 hrs by cell scattering assay; assay type: functional, cell-based
[15] = molecular target: T2, Hepatocyte growth factor receptor; test: Inhibition of recombinant c-MET (unknown origin) using poly-AEKY peptide as substrate by ADPGlo assay; conditions: TDE = time-dependent effect
[16] = molecular target: Tyrosine-protein kinase receptor UFO (Homo sapiens) (UniProt P30530); test: Inhibition of recombinant AXL (unknown origin) at 1 uM
Procedure, shortened: (§2)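 Single-point screen at 1 μM on a recombinant panel of 34 clinically relevant kinases; percent inhibition reported.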

[17] = molecular target: T2, Hepatocyte growth factor receptor; test: Inhibition of c-MET phosphorylation in human NCI-H1993 cells at 1 uM after 1 hr by Western blot analysis; assay type: cell-based
[18] = molecular target: T1, Epidermal growth factor receptor; test: Inhibition of EGFR phosphorylation in human HCC827 cells at 1 uM after 1 hr by Western blot analysis; assay type: cell-based
[19] = molecular target: T1, Epidermal growth factor receptor; test: Inhibition of EGFR phosphorylation in human NCI-H1993 cells at 1 uM after 1 hr by Western blot analysis; assay type: cell-based
[20] = test system: MDCK; test: Cytotoxicity against MDCK cells assessed as cell death at 1 uM after 48 hrs; assay type: cell-based, Canis lupus familiaris; conditions: dog
[21] = test system: MDCK; test: Antiinvasive activity in MDCK cells assessed as inhibition of HGF-induced cell motility preincubated at 0.3 uM for 1 hr before HGF treatment measured after 48 hrs by cell scattering assay; assay type: functional, cell-based; conditions: Canis lupus familiaris
[22] = molecular target: Epithelial discoidin domain-containing receptor 1 (Homo sapiens) (UniProt Q08345); test: Inhibition of recombinant DDR1 (unknown origin) at 1 uM; procedure, shortened: as §2
[23] = molecular target: Mast/stem cell growth factor receptor Kit (Homo sapiens) (UniProt P10721); test: Inhibition of recombinant c-KIT (unknown origin) at 1 uM; procedure, shortened: as §2
[24] = molecular target: Receptor-type tyrosine-protein kinase FLT3 (Homo sapiens) (UniProt P36888); test: Inhibition of recombinant FLT3 (unknown origin) at 1 uM; procedure, shortened: as §2
[25] = molecular target: T2, Hepatocyte growth factor receptor; test: Inhibition of c-MET phosphorylation in human HCC827 cells at 1 uM after 1 hr by Western blot analysis; assay type: cell-based
[26] = molecular target: Proto-oncogene tyrosine-protein kinase receptor Ret (Homo sapiens) (UniProt P07949); test: Inhibition of recombinant RET (unknown origin) at 1 uM; procedure, shortened: as §2
[27] = molecular target: Receptor tyrosine-protein kinase erbB-2 (Homo sapiens) (UniProt P04626); test: Inhibition of recombinant ErbB2 (unknown origin) at 1 uM; procedure, shortened: as §2
[28] = molecular target: T1, Epidermal growth factor receptor; test: Competitive inhibition of recombinant EGFR (unknown origin) using poly-GT peptide as substrate by Lineweaver-Burk double reciprocal plot method
Procedure, shortened: (§3)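 Recombinant enzyme activity (Vmax) measured at varied ATP and inhibitor concentrations; signal shifts (ΔS) plotted as Lineweaver–Burk double reciprocal plot to assess binding mode versus ATP.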

[29] = molecular target: T2, Hepatocyte growth factor receptor; test: Competitive inhibition of recombinant c-MET (unknown origin) using poly-AEKY peptide as substrate by Lineweaver-Burk double reciprocal plot method; procedure, shortened: as §3

## C#Cc1cccc(Nc2ncnc3cc(OCCOC)c(OCCOC)cc23)c1
[1]
  Activity: inactive
[2]
  Activity: Active

## COc1cc2c(Oc3ccc(NC(=O)c4c(C)n(C)n(-c5ccccc5)c4=O)cc3F)ccnc2cc1OCCCN1CCOCC1
[3]
  IC50: > 16000 nM
[4]
  IC50: 5 nM
[5]
  IC50: 1190 nM
[6]
  IC50: 74 nM
[7]
  IC50: 170 nM
[8]
  inhibition: Active
[9]
  IC50: 7 nM
[10]
  IC50: 1460 nM
[11]
  IC50: > 16000 nM
[12]
  inhibition: inactive
[13]
  IC50: 2510 nM

## CCOc1ccn(-c2ccc(F)cc2)c(=O)c1C(=O)Nc1ccc(Oc2ccnc(N)c2Cl)c(F)c1 [BMS-777607]
[4]
  IC50: 1110 nM
[9]
  IC50: 7 nM
[14]
  IC50: 200 nM

## COc1cc2c(Oc3ccc(NS(=O)(=O)c4cccc(-c5ccoc5)c4)cc3F)ccnc2cc1OCCCN1CCOCC1
[3]
  IC50: 3860 nM
[4]
  IC50: 4460 nM
[5]
  IC50: 8210 nM
[15]
  inhibition: tde
[7]
  IC50: > 12500 nM
[9]
  IC50: 978 nM
[10]
  IC50: 8930 nM
[11]
  IC50: 2900 nM
[13]
  IC50: 4170 nM

## COc1cc2c(Oc3ccc(NS(=O)(=O)c4cccc(-c5cccs5)c4)cc3F)ccnc2cc1OCCCN1CCN(C)CC1
[3]
  IC50: 1050 nM
[4]
  IC50: 4030 nM
[5]
  IC50: 3920 nM
[15]
  inhibition: tde
[7]
  IC50: > 12500 nM
[9]
  IC50: 2710 nM
[10]
  IC50: 4520 nM
[11]
  IC50: 1160 nM
[13]
  IC50: 5030 nM

## COc1cc2c(Oc3ccc(NC(=O)c4c(C)n(C)n(-c5ccccc5)c4=O)cc3F)ccnc2cc1OCCCN1CCN(C)CC1
[3]
  IC50: 7670 nM
[4]
  IC50: 2 nM
[5]
  IC50: 1240 nM
[6]
  IC50: 66 nM
[15]
  inhibition: tde
[7]
  IC50: 39 nM
[8]
  inhibition: Active
[9]
  IC50: 5 nM
[10]
  IC50: 1060 nM
[11]
  IC50: > 16000 nM
[12]
  inhibition: inactive
[13]
  IC50: 2580 nM

## C[C@@H](Oc1cc(-c2cnn(C3CCNCC3)c2)cnc1N)c1c(Cl)ccc(F)c1Cl [CRIZOTINIB]
[4]
  IC50: 61 nM
[1]
  Activity: inactive
[6]
  IC50: 364 nM

## CN(C)C/C=C/C(=O)Nc1cc2c(Nc3ccc(F)c(Cl)c3)ncnc2cc1O[C@H]1CCOC1 [AFATINIB]
[4]
  IC50: > 12500 nM
[1]
  Activity: inactive
[6]
  IC50: 3600 nM
[2]
  Activity: Active

## COc1cc2c(Oc3ccc(NS(=O)(=O)c4cc(-c5ccsc5)ccc4F)cc3F)ccnc2cc1OCCCN1CCN(C)CC1
[3]
  IC50: 572 nM
[4]
  IC50: 4000 nM
[5]
  IC50: 4360 nM
[15]
  inhibition: tde
[7]
  IC50: 11800 nM
[9]
  IC50: 1660 nM
[10]
  IC50: 4100 nM
[11]
  IC50: 578 nM
[13]
  IC50: 2820 nM

## COc1cc2c(Oc3ccc(NS(=O)(=O)c4ccc(-c5ccsc5)cc4)cc3F)ccnc2cc1OCCCN1CCN(C)CC1
[3]
  IC50: 1200 nM
[4]
  IC50: 5040 nM
[5]
  IC50: 6780 nM
[15]
  inhibition: tde
[7]
  IC50: > 12500 nM
[9]
  IC50: 2690 nM
[10]
  IC50: 7710 nM
[11]
  IC50: 1850 nM
[13]
  IC50: 4610 nM

## COc1cc2c(Oc3ccc(NS(=O)(=O)c4cccc(-c5ccsc5)c4)cc3F)ccnc2cc1OCCCN1CCN(C)CC1
[16]
  inhibition: > 70%
[3]
  IC50: 94 nM
[4]
  IC50: 1360 nM
[17]
  inhibition: Active
[5]
  IC50: 4760 nM
[18]
  inhibition: inactive
[19]
  inhibition: Active
[20]
  Activity: Toxic
[1]
  Activity: inactive
[6]
  IC50: 2350 nM
[2]
  Activity: Active
[21]
  Activity: Active
[15]
  inhibition: tde
[7]
  IC50: 2870 nM
[22]
  inhibition: > 70%
[23]
  inhibition: > 70%
[9]
  IC50: 398 nM
[10]
  IC50: 2300 nM
[24]
  inhibition: > 70%
[25]
  inhibition: inactive
[14]
  IC50: 1100 nM
[11]
  IC50: 310 nM
[26]
  inhibition: > 70%
[27]
  inhibition: > 70%
[28]
  inhibition: Active
[29]
  inhibition: Active
[13]
  IC50: 1940 nM

## COc1cc2c(Oc3ccc(NS(=O)(=O)c4cccc(-c5ccco5)c4)cc3F)ccnc2cc1OCCCN1CCN(C)CC1
[3]
  IC50: 1910 nM
[4]
  IC50: > 10000 nM
[6]
  IC50: 3200 nM
[15]
  inhibition: tde
[7]
  IC50: > 12500 nM
[9]
  IC50: 2710 nM
[10]
  IC50: 1620 nM
[11]
  IC50: 1900 nM
[13]
  IC50: 3110 nM

## COc1cc2c(Oc3ccc(NS(=O)(=O)c4ccc(-c5cnn(C)c5)cc4)cc3F)ccnc2cc1OCCCN1CCN(C)CC1
[3]
  IC50: 4350 nM
[4]
  IC50: 4330 nM
[5]
  IC50: > 10000 nM
[15]
  inhibition: tde
[7]
  IC50: > 12500 nM
[9]
  IC50: 1230 nM
[10]
  IC50: > 10000 nM
[11]
  IC50: 7540 nM
[13]
  IC50: 5900 nM

## COc1cc2c(Oc3ccc(NS(=O)(=O)c4cccc(-c5cnn(C)c5)c4)cc3F)ccnc2cc1OCCCN1CCOCC1
[3]
  IC50: 1370 nM
[4]
  IC50: 5230 nM
[5]
  IC50: 6440 nM
[15]
  inhibition: tde
[7]
  IC50: > 12500 nM
[9]
  IC50: 1720 nM
[10]
  IC50: 6900 nM
[11]
  IC50: 1970 nM
[13]
  IC50: 5010 nM

## COc1cc2c(Oc3ccc(NS(=O)(=O)c4cccc(-c5cnn(C)c5)c4)cc3F)ccnc2cc1OCCCN1CCN(C)CC1
[3]
  IC50: 84 nM
[4]
  IC50: 6240 nM
[5]
  IC50: 8850 nM
[6]
  IC50: 2480 nM
[15]
  inhibition: tde
[7]
  IC50: 7870 nM
[8]
  inhibition: Active
[9]
  IC50: 564 nM
[10]
  IC50: 6120 nM
[11]
  IC50: 369 nM
[12]
  inhibition: inactive
[13]
  IC50: 2830 nM

## COc1cc2c(Oc3ccc(NS(=O)(=O)c4cccc(-c5ccoc5)c4)cc3F)ccnc2cc1OCCCN1CCN(C)CC1
[3]
  IC50: 168 nM
[4]
  IC50: 2690 nM
[5]
  IC50: 3650 nM
[6]
  IC50: 1760 nM
[15]
  inhibition: tde
[7]
  IC50: 5230 nM
[8]
  inhibition: Active
[9]
  IC50: 1050 nM
[10]
  IC50: 2960 nM
[11]
  IC50: 283 nM
[12]
  inhibition: inactive
[13]
  IC50: 2500 nM
